# High-throughput results from PubChem.
# Dynein transport = blocks dynein driven cargo transport along microtubules. 3617.4 mouse cells, GR-EGFP nuclear translocation imaging; test concentration mostly 20 µM; stimulated with dexamethasone, 1 µM; active compounds read low. z-score, hits read low. 0.47% of 220,000 active;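 active means plate z-score of nuclear minus cytoplasmic receptor signal below a set negative limit, without overly bright fluorescence or cell loss, cut at about -3.5 in these data, passing the limit was not always enough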;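 further: z-score of nuclear minus cytoplasmic ring GR-EGFP intensity difference per well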
#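 Buffer or medium: Induction medium lacking tetracycline, stripped serum | Also added: Dexamethasone agonist, 1.0 µM final, for 30 min | Timing: 48 h induction, 1 h compound, 30 min dex at 37 °C | Detection: Formaldehyde fixation, Hoechst nuclear stain, 10x automated fluorescence imaging | Measure: Nuclear versus cytoplasmic GR-EGFP signal, averaged per well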
# T cruzi repl = blocks replication of Trypanosoma cruzi; T. cruzi beta-gal in NIH3T3, luminescence, 90 h; inhibition, % (concentration not given with the values); 1.4% of 300,000 active; AID 1885;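 active means mean inhibition across valid replicates above about 55%, limit read from the data; inconclusive means mean below that limit but half or more replicates reach it; inactive means mean below it, under half of replicates reach it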;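 further: signal also drops with host cell toxicity which is not excluded here; 0% = plate median of DMSO wells and 100% = zero luminescence signal; higher percent means less beta-gal luminescence so fewer parasites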
#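 Assay system: NIH/3T3 fibroblasts plus reporter T. cruzi. Amount: NIH/3T3 cells, 5,000 per well. Buffer or medium: DMEM, 2% fetal bovine serum. Doses: compound pinned at 50 nL/well, DMSO. Schedule: ≥90 h infection period, 3 h prior cell attachment. Signal: luminescent β-galactosidase signal after 60 min lysis. Read-out: parasite load inhibition, %.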
# CHOP inhibitor = blocks CHOP induction under ER stress; CHO-K1 CHOP-promoter luciferase, tunicamycin-induced, 15-18 h; inhibition, % at 10 µM; 3.8% of 220,000 active; AID 2732;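 active means compounds that reduced the stress-induced luciferase reporter signal by more than about 70% of percent inhibition, limit read from the data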;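 further: 0% = tunicamycin plus vehicle and 100% = wells without tunicamycin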
# CHOP UPR activ = apoptotic UPR (CHOP) activation; AID 449763; activation, % at 10 µM; 0.34% of 330,000 active; CHO-CHOP luciferase reporter, luminescence; percent of tunicamycin response over DMSO baseline;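 active means at 10 µM dose, activation of 40% or more, normalized to positive control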;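 further: 100% = tunicamycin at 10 µg/mL and 0% = DMSO alone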
#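 assay system = CHO CHOP reporter cells | amount = 500 CHO-CHOP cells per well | buffer or medium = F12 with 10% FBS | incubation = 16-18 h cell attachment, then 6 h compound exposure, 37 °C | detection = luminescence read with Steady-Glo | read-out = percent activation relative to tunicamycin control | controls = tunicamycin high control, DMSO low control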
# L major viab = inhibitors of Leishmania major promastigote growth; Leishmania major promastigotes, resazurin fluorescence viability; inhibition, % at 10 µM; 9% of 200,000 active; AID 1063; in the data active means inhibition above about 50%;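 further: promastigotes grown with compound for 44 hours at 28 °C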
# XBP1 UPR activ = activators of adaptive arm of unfolded protein response (XBP1); 0.33% of 330,000 active; activation, % at 20 µM; CHO-XBP1 luciferase reporter, IRE1-XBP1 UPR activation, luminescence; percent of tunicamycin response, DMSO as zero;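 active means versus positive control, 20 µM dose yields 30% or more activation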;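 further: 100% = tunicamycin at 10 µg/mL and 0% = DMSO only wells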
#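 Material: CHO cell line with stable XBP1 luciferase reporter; buffer or medium: F12 medium containing 10% fetal bovine serum; compound: single point, 20 µM final compound, 1% DMSO; incubation: 6 h treatment, 37 °C; measured by: glow luminescence from Steady-Glo reagent; evaluation: activation, % of tunicamycin; control set: tunicamycin high, DMSO low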
# Dynein confirm = dynein cargo transport inhibition, confirmation. shares compounds with Dynein transport. AID 463116. calls only at 20 µM. 69% of 1,000 active. 3617.4 GR-EGFP nuclear translocation imaging, dexamethasone-induced;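 active means inhibition of receptor movement into the nucleus at or above a set limit in both runs, with normal cell brightness and cell count; inconclusive means limit reached in only one run, brightness and count normal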;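 further: dexamethasone at 1 µM final in well for 30 min; nuclear minus cytoplasmic GR-EGFP mean intensity difference in channel 2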
# An asterisk follows results filed as active; i = inactive; ? = inconclusive; . = no result shown; + = active, no number. Only a selection was taken, and hits are over-represented in it overall.
SMILES,Dynein transport,T cruzi repl,CHOP inhibitor,CHOP UPR activ,L major viab,XBP1 UPR activ,Dynein confirm
CCC1CSC(=Nc2ccc(C)cc2)N1C(=O)CN1C(=O)NC2(CCCC2)C1=O (stereo unspecified),.,8,.,3,.,-6,.
CCn1c(=O)cc(C(=O)OC)sc1=Nc1ccc(F)c(F)c1,-3.9*,2,96*,8,86*,6,+
O=C(Cc1cccs1)NNC(=S)NC(=O)c1ccccc1,0.09,-18,33,1,4,-3,.
Cc1cccc(/C=N/NC(=O)c2cc(Br)ccc2O)n1,.,-8,.,3,.,2,.
COc1ccc(NC(=O)CC2Sc3ncnn3C2=O)cc1 (stereo unspecified),-4*,-12,-1,0,-5,-3,i
Cc1ccc(NC(=O)COc2cccc(Oc3ccccc3)c2)cc1S(=O)(=O)N1CCOCC1,.,.,.,-1,.,1,.
COc1cc2c(cc1OC)C(Cc1ccc(O)cc1)N(C)CC2 (stereo unspecified),-4.7*,-10,0,1,-3,-2,i
COC1=C(C)C(O)=C(C(=O)/C=C/c2ccccc2)C(=O)C1(C)C,-5.2*,-22,1,0,.,1,+
O=C(NCC1CCCO1)C(=O)N/N=C/c1c(F)cccc1Cl (stereo unspecified),.,-4,.,3,.,0,.
CN(C)CCn1c(SCc2ccccc2C#N)nc2c(sc3ccccc32)c1=O,.,5,.,3,.,3,.
COc1ccc(CCNC(=O)COC(=O)C2CC2)cc1OC,.,.,.,-1,.,2,.
CCN(CC)c1ccc2cc(-c3nc(-c4ccc(OC)cc4)cs3)c(=O)oc2c1,-5.1*,.,22,0,47,-2,+
O=C(/C=C/c1cc(Br)ccc1O)c1ccco1,-4.7*,-20,-47,4,.,2,i
COc1ccccc1C(=O)NC(=O)COC(=O)c1cccc(NC(C)=O)c1,.,-13,.,4,.,3,.
Cc1ccc(C(=O)/C=C/c2ccccc2)o1,-3.7*,-20,-63,6,83*,3,?
CCOc1ccc(-c2cccc(NC(=O)c3cccs3)c2)nn1,.,-11,.,1,.,-2,.
O=C(NCc1ccco1)c1ccc(CS(=O)Cc2ccc(Cl)cc2)o1 (stereo unspecified),.,8,.,2,.,-6,.
CC(=O)Nc1ccc(S(=O)(=O)N(C)CC(=O)N2CCN(C(=O)c3ccco3)CC2)cc1,.,.,.,0,.,1,.
O=C(CCC(=O)N(CC(=O)NC1CCCCC1)c1ccc(F)cc1)Nc1ccccn1,.,9,.,0,.,-4,.
O=P(O)(O)c1cc(-c2ccccc2)oc1-c1ccccc1,-0.34,-15,-4,4,.,-1,.
O=C1C=C(NC2=CC3OC(c4ccccc4)OCC3OC2=O)CCC1 (stereo unspecified),-4.4*,-35,95*,.,38,.,+
COc1cccc(/C=C/C(=O)c2ccc(C)c([N+](=O)[O-])c2)c1,-4*,10,-59,2,76*,2,+
Cn1c(CNC(=O)CNC(=O)Cc2ccccc2)cc(=O)n(C)c1=O,.,-14,.,3,.,-6,.
CC(C)CN1CCC(=O)N(CCO)CC1,.,-8,.,-1,.,-5,.
CC(C)N1C/C(=C/c2cccnc2)C(=O)/C(=C/c2cccnc2)C1,-4.2*,.,100*,.,100*,.,+
SMILES,Dynein transport,T cruzi repl,CHOP inhibitor,CHOP UPR activ,L major viab,XBP1 UPR activ,Dynein confirm
COc1cc(/C=C/C(=O)OCC(=O)NC2CCCCCCC2)ccc1O,.,.,.,1,.,-1,.
CCCN(CC(=O)Nc1ccccc1C)C(=O)CCCc1c[nH]c2ccccc12,.,.,.,1,.,-3,.
Cc1ccc2c(C)nc(Nc3nc(CSc4nnnn4-c4ccccc4)cc(=O)[nH]3)nc2c1,-0.21,31,68,-2,-4,0,.
Cc1ccc(C(=O)NN2C(=O)C3C(C2=O)C2C=CC3C23CC3)cc1 (stereo unspecified),0.084,-7,6,2,-3,-5,.
Cc1ccc(N2C(=N)/C(=C3/Nc4ccccc4S3)C(c3ccccc3)C2=O)cc1 (stereo unspecified),-3.6*,.,-3,.,100*,.,+
CCN1CCN(C2=CC3=CC(=C(C#N)C#N)CCC3CC2)CC1 (stereo unspecified),-5.2*,.,5,.,88*,.,+
CC(C)(C)OC(=O)NC(CNCc1ccccc1)Cc1ccccc1 (stereo unspecified),.,-2,.,-1,.,-2,.
CC(=O)Nc1c([N+](=O)[O-])cc(C)c(Cl)c1[N+](=O)[O-],-5.8*,-9,-42,-3,16,0,+
CC1=NOC(=O)/C1=C\c1ccc(-c2ccccc2Br)o1,-3.7*,21,-17,.,99*,.,+
CC(=O)c1ccc(Sc2nnnn2-c2ccccc2)c([N+](=O)[O-])c1,-4.3*,-8,-17,1,100*,-2,i
S=c1sc2ccccc2n1CCc1ccncc1,.,-4,.,0,.,2,.
COC(=O)C1=C(C)N(Cc2ccco2)C(=O)/C1=C\c1ccc([N+](=O)[O-])cc1,-3.6*,-9,-31,3,99*,7,+
Cc1cc(C)c2c(=O)n(CC(=O)NC3CCCC3)sc2n1,-4.2*,?,6,4,.,-2,+
N#CC(C#N)=C1C=C2C=C(N3CCCCCC3)CCC2CC1 (stereo unspecified),-3.7*,30,9,.,12,.,+
O=C(Nc1ccc(N2CCN(C(=O)c3ccc(Cl)cc3)CC2)cc1)c1ccc([N+](=O)[O-])o1,-4.9*,93*,55,.,100*,.,+
O=C(CCC1CCCC1)N1CCN(C(=O)C2CC2)CC1,-0.21,-3,23,1,-3,0,.
Cc1ccc2occ(/C=N/NC(=O)c3ccncc3)c(=O)c2c1,.,-11,.,-1,.,-5,.
O=C(CSc1nc2c(c(C(F)(F)F)n1)CCc1ccccc1-2)NCc1ccccc1,0.058,33,12,1,-4,-3,.
CC(C)N(C(=O)c1ccc(C(=O)Nc2ccc([N+](=O)[O-])cc2)cc1)C(C)C,2,-9,1,0,4,-3,.
